Measurements from ChEMBL document CHEMBL1137675, “Convenient one-pot synthesis of novel 2-substituted benzimidazoles, tetrahydrobenzimidazoles and imidazoles and evaluation of their in vitro antibacterial and antifungal activities” (2009).
Converted amounts (≈) assume the structure as drawn.

Tests used:
Escherichia coli = assay: Antibacterial activity against Escherichia coli K-12 at 37 degC after 24 hrs by filter paper disk method; type: functional; conditions: for MIC: Escherichia coli, K-12, 24 h
Procedure, shortened: (§1)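 Compounds were taken from a 1 mg/ml DMSO stock and serially diluted two-fold over a 300 to 18.75 range, then loaded onto sterile 8 mm paper discs. Bacteria were grown overnight in nutrient broth at 37 °C, pelleted, and resuspended in sterile NSS to 10⁵ cfu/ml. About 0.1 ml was spread on NA plates. Plates were incubated 24 h at 37 °C with a solvent control disc, and inhibition zone diameter was read in mm.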

Penicillium sp. = assay: Antifungal activity against Penicillium sp. at 28 degC after 72 hrs; type: functional; conditions: for MIC: Penicillium sp., 72 h
Procedure, shortened: (§2)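 Filamentous fungi were kept on SDA at 28 °C. Spores from 7-day cultures were suspended in sterile normal saline to about 10⁵ cfu/ml, and about 0.1 ml was spread on SDA plates. Compounds were serially diluted two-fold in DMSO and impregnated on 8 mm discs, with a solvent control disc on each plate. Plates were held at 28 °C for 72 h or more, and inhibition zone diameter was read in mm.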

Trichoderma viride = assay: Antifungal activity against Trichoderma viride at 28 degC after 72 hrs; type: functional; conditions: for MIC: Trichoderma viride, 72 h; procedure, shortened: as §2
Aspergillus niger = assay: Antifungal activity against Aspergillus niger at 28 degC after 72 hrs; type: functional; conditions: for MIC: Aspergillus niger, 72 h; procedure, shortened: as §2
Bacillus subtilis = assay: Antibacterial activity against Bacillus subtilis ATCC 6051 at 37 degC after 24 hrs by filter paper disk method; type: functional; conditions: for MIC: Bacillus subtilis, ATCC 6051, 24 h; procedure, shortened: as §1
Staphylococcus aureus = assay: Antibacterial activity against Staphylococcus aureus MSSA 22 at 37 degC after 24 hrs by filter paper disk method; type: functional; conditions: for MIC: Staphylococcus aureus, MSSA 22, 24 h; procedure, shortened: as §1
Salmonella typhimurium = assay: Antibacterial activity against Salmonella Typhimurium MTCC 98 at 37 degC after 24 hrs by filter paper disk method; type: functional, Salmonella enterica subsp. enterica serovar Typhimurium; conditions: for MIC: Salmonella enterica, MTCC 98, 24 h; procedure, shortened: as §1
Candida albicans = assay: Antifungal activity against Candida albicans IOA-109 at 37 degC after 18 to 48 hrs; type: functional; conditions: for MIC: Candida albicans, IOA-109
Helminthosporium = assay: Antifungal activity against Helminthosporium oryzae 2537 ICAR at 28 degC after 72 hrs; type: functional; conditions: for MIC: Helminthosporium, 72 h; procedure, shortened: as §2

Row | SMILES | diameter of the inhibition zone (DIZ) (Escherichia coli) | MIC (Escherichia coli) | diameter of the inhibition zone (DIZ) (Penicillium sp.) | MIC (Penicillium sp.) | diameter of the inhibition zone (DIZ) (Trichoderma viride) | MIC (Trichoderma viride) | diameter of the inhibition zone (DIZ) (Aspergillus niger) | MIC (Aspergillus niger) | diameter of the inhibition zone (DIZ) (Bacillus subtilis) | MIC (Bacillus subtilis) | diameter of the inhibition zone (DIZ) (Staphylococcus aureus) | MIC (Staphylococcus aureus) | diameter of the inhibition zone (DIZ) (Salmonella typhimurium) | MIC (Salmonella typhimurium) | diameter of the inhibition zone (DIZ) (Candida albicans) | MIC (Candida albicans) | diameter of the inhibition zone (DIZ) (Helminthosporium) | MIC (Helminthosporium)
1 | C=CCCCCCCCCc1nc2ccccc2[nH]1 | 18 mm | 150 µg/mL (≈ 585 µM) | 18 mm | 75 µg/mL (≈ 293 µM) | 7 mm | 75 µg/mL (≈ 293 µM) | 14 mm | 150 µg/mL (≈ 585 µM) | 22 mm | 75 µg/mL (≈ 293 µM) | 20 mm | 150 µg/mL (≈ 585 µM) | 16 mm | 75 µg/mL (≈ 293 µM) | 19 mm | 75 µg/mL (≈ 293 µM) | 13 mm | 150 µg/mL (≈ 585 µM)
2 | CCCCCC[C@@H](O)C/C=C\CCCCCCCc1nc2c([nH]1)CCCC2 | 15 mm | 150 µg/mL (≈ 400 µM) | 16 mm | 75 µg/mL (≈ 200 µM) | 7 mm | 37.5 µg/mL (≈ 100 µM) | 12 mm | 37.5 µg/mL (≈ 100 µM) | 19 mm | 75 µg/mL (≈ 200 µM) | 17 mm | 75 µg/mL (≈ 200 µM) | 12 mm | 75 µg/mL (≈ 200 µM) | 17 mm | 75 µg/mL (≈ 200 µM) | 11 mm | 150 µg/mL (≈ 400 µM)
3 | CCCCCC[C@@H](O)C/C=C\CCCCCCCc1nc2cc(Cl)ccc2[nH]1 | 18 mm | 75 µg/mL (≈ 185 µM) | 19 mm | 37.5 µg/mL (≈ 92.6 µM) | 9 mm | 37.5 µg/mL (≈ 92.6 µM) | 14 mm | 37.5 µg/mL (≈ 92.6 µM) | 19 mm | 75 µg/mL (≈ 185 µM) | 21 mm | 37.5 µg/mL (≈ 92.6 µM) | 17 mm | 37.5 µg/mL (≈ 92.6 µM) | 18 mm | 37.5 µg/mL (≈ 92.6 µM) | 14 mm | 75 µg/mL (≈ 185 µM)
4 | CCCCCC[C@@H](O)C/C=C\CCCCCCCc1nc2ccccc2[nH]1 | 17 mm | 150 µg/mL (≈ 405 µM) | 19 mm | 75 µg/mL (≈ 202 µM) | 8 mm | 75 µg/mL (≈ 202 µM) | 16 mm | 150 µg/mL (≈ 405 µM) | 21 mm | 75 µg/mL (≈ 202 µM) | 19 mm | 150 µg/mL (≈ 405 µM) | 12 mm | 75 µg/mL (≈ 202 µM) | 19 mm | 75 µg/mL (≈ 202 µM) | 13 mm | 150 µg/mL (≈ 405 µM)
5 | C=CCCCCCCCCc1nc2c([nH]1)CCCC2 | 17 mm | 37.5 µg/mL (≈ 144 µM) | 18 mm | 75 µg/mL (≈ 288 µM) | 7 mm | 37.5 µg/mL (≈ 144 µM) | 12 mm | 37.5 µg/mL (≈ 144 µM) | 18 mm | 75 µg/mL (≈ 288 µM) | 18 mm | 75 µg/mL (≈ 288 µM) | 11 mm | 75 µg/mL (≈ 288 µM) | 18 mm | 75 µg/mL (≈ 288 µM) | 11 mm | 150 µg/mL (≈ 576 µM)
6 | CCCCCCCC/C=C/CCCCCCCc1ncc[nH]1 | 11 mm | 150 µg/mL (≈ 493 µM) | 17 mm | 150 µg/mL (≈ 493 µM) | 4 mm | 75 µg/mL (≈ 246 µM) | 12 mm | 150 µg/mL (≈ 493 µM) | 19 mm | 37.5 µg/mL (≈ 123 µM) | 15 mm | 150 µg/mL (≈ 493 µM) | 11 mm | 75 µg/mL (≈ 246 µM) | 18 mm | 75 µg/mL (≈ 246 µM) | 12 mm | 150 µg/mL (≈ 493 µM)
7 | CCCCC/C=C\CC[C@H](O)CCCCCCCc1ncc[nH]1 | 12 mm | 150 µg/mL (≈ 468 µM) | 19 mm | 150 µg/mL (≈ 468 µM) | 6 mm | 75 µg/mL (≈ 234 µM) | 14 mm | 150 µg/mL (≈ 468 µM) | 19 mm | 37.5 µg/mL (≈ 117 µM) | 15 mm | 150 µg/mL (≈ 468 µM) | 12 mm | 75 µg/mL (≈ 234 µM) | 18 mm | 75 µg/mL (≈ 234 µM) | 12 mm | 150 µg/mL (≈ 468 µM)
8 | CCCCCCCC/C=C/CCCCCCCc1nc2cc([N+](=O)[O-])ccc2[nH]1 | 20 mm | 75 µg/mL (≈ 188 µM) | 18 mm | 37.5 µg/mL (≈ 93.8 µM) | 8 mm | 37.5 µg/mL (≈ 93.8 µM) | 15 mm | 37.5 µg/mL (≈ 93.8 µM) | 20 mm | 37.5 µg/mL (≈ 93.8 µM) | 21 mm | 37.5 µg/mL (≈ 93.8 µM) | 11 mm | 37.5 µg/mL (≈ 93.8 µM) | 19 mm | 37.5 µg/mL (≈ 93.8 µM) | 12 mm | 75 µg/mL (≈ 188 µM)
9 | CCCCCCCC/C=C/CCCCCCCc1nc2cc(Cl)ccc2[nH]1 | 18 mm | 75 µg/mL (≈ 193 µM) | 19 mm | 37.5 µg/mL (≈ 96.4 µM) | 9 mm | 37.5 µg/mL (≈ 96.4 µM) | 15 mm | 37.5 µg/mL (≈ 96.4 µM) | 18 mm | 75 µg/mL (≈ 193 µM) | 20 mm | 37.5 µg/mL (≈ 96.4 µM) | 15 mm | 37.5 µg/mL (≈ 96.4 µM) | 18 mm | 37.5 µg/mL (≈ 96.4 µM) | 16 mm | 75 µg/mL (≈ 193 µM)
10 | CCCCC/C=C\CC[C@H](O)CCCCCCCc1nc2cc([N+](=O)[O-])ccc2[nH]1 | 18 mm | 37.5 µg/mL (≈ 90.2 µM) | 19 mm | 37.5 µg/mL (≈ 90.2 µM) | 9 mm | 37.5 µg/mL (≈ 90.2 µM) | 14 mm | 37.5 µg/mL (≈ 90.2 µM) | 22 mm | 37.5 µg/mL (≈ 90.2 µM) | 19 mm | 37.5 µg/mL (≈ 90.2 µM) | 13 mm | 37.5 µg/mL (≈ 90.2 µM) | 19 mm | 37.5 µg/mL (≈ 90.2 µM) | 14 mm | 75 µg/mL (≈ 180 µM)
11 | CCCCCCCC/C=C/CCCCCCCc1nc2c([nH]1)CCCC2 | 17 mm | 150 µg/mL (≈ 418 µM) | 17 mm | 75 µg/mL (≈ 209 µM) | 6 mm | 37.5 µg/mL (≈ 105 µM) | 13 mm | 37.5 µg/mL (≈ 105 µM) | 19 mm | 75 µg/mL (≈ 209 µM) | 16 mm | 75 µg/mL (≈ 209 µM) | 10 mm | 75 µg/mL (≈ 209 µM) | 18 mm | 75 µg/mL (≈ 209 µM) | 12 mm | 150 µg/mL (≈ 418 µM)
